Laboratory results reported in ChEMBL document CHEMBL5303300, “EUbOPEN Chemogenomics Library - Multiplex” (2023).
Values joined by “and” are separate entries in the source; they are usually repeats but may differ in a detail not shown here. Identical values can stand only once.

Tested on: HEK-293T
Assay: Multiplex assay against HEK293T
Assay type: toxicity, cell-based
Details: human, number of replicates 2
Procedure, shortened: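 Values for tubulin, mitochondrial-mass and membrane-permeability phenotypes are per cents of cells with healthy nuclei. These cells were identified by CellPathfinder machine-learning gating of live cells that had been stained at seeding with Hoechst33342, BioTracker Green Microtubule Cytoskeleton Dye, MitoTracker Red and Annexin V Alexa Fluor 680 and imaged on a CQ1 microscope at 37°C and 5% CO2 after compound addition. The gating first set Hoechst high-intensity objects apart from normal cells, then split normal cells into healthy, pyknosed or fragmented nuclei, and pyknosed cells into mitotic or apoptotic.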

[1] = 12 h, 1 µM, compound concentration 1 uM
[2] = 12 h, 10 µM, compound concentration 10 uM
[3] = 24 h, 1 µM, compound concentration 1 uM
[4] = 24 h, 10 µM, compound concentration 10 uM
[5] = 48 h, 1 µM, compound concentration 1 uM
[6] = 48 h, 10 µM, compound concentration 10 uM

SMILES: CC(C)NC(=O)[C@H]1CCC[C@H]1Nc1nc(Nc2ccc(C(=O)N(C)C3CCN(C)CC3)cc2)ncc1Cl
- Population Apoptotic (%) [1]: 64% and 57%
- Population Fragmented Nuclei (%) [1]: 3% and 1%
- Population Healthy Nuclei (%) [1]: 79% and 87%
- Population Hoechst High Intensity Objects (%) [1]: 7% and 8%
- Population Membrane Permeable-Phenotype (%) [1]: 4% and 2%
- Population Mitochondria Different-Phenotype (%) [1]: 17% and 15%
- Population Mitotic Cells (%) [1]: 35% and 42%
- Population Normal (%) [1]: 92% and 91%
- Population Pyknosed Nuclei (%) [1]: 16% and 10%
- Population Tubulin-Different-Phenotype (%) [1]: 60% and 58%
- Total Cell Count [1]: 568 and 503
- Population Apoptotic (%) [2]: 47% and 56%
- Population Fragmented Nuclei (%) [2]: 3% and 2%
- Population Healthy Nuclei (%) [2]: 87% and 86%
- Population Hoechst High Intensity Objects (%) [2]: 8% and 7%
- Population Membrane Permeable-Phenotype (%) [2]: 4%
- Population Mitochondria Different-Phenotype (%) [2]: 29% and 30%
- Population Mitotic Cells (%) [2]: 52% and 43%
- Population Normal (%) [2]: 91% and 92%
- Population Pyknosed Nuclei (%) [2]: 9% and 10%
- Population Tubulin-Different-Phenotype (%) [2]: 88% and 87%
- Total Cell Count [2]: 520 and 480
- Population Apoptotic (%) [3]: 64% and 61%
- Population Fragmented Nuclei (%) [3]: 5% and 6%
- Population Healthy Nuclei (%) [3]: 76% and 84%
- Population Hoechst High Intensity Objects (%) [3]: 9% and 10%
- Population Membrane Permeable-Phenotype (%) [3]: 2%
- Population Mitochondria Different-Phenotype (%) [3]: 9% and 5%
- Population Mitotic Cells (%) [3]: 35% and 38%
- Population Normal (%) [3]: 90% and 89%
- Population Pyknosed Nuclei (%) [3]: 17% and 8%
- Population Tubulin-Different-Phenotype (%) [3]: 43% and 37%
- Total Cell Count [3]: 653 and 524
- Population Apoptotic (%) [4]: 52% and 54%
- Population Fragmented Nuclei (%) [4]: 3% and 4%
- Population Healthy Nuclei (%) [4]: 85% and 87%
- Population Hoechst High Intensity Objects (%) [4]: 6% and 9%
- Population Membrane Permeable-Phenotype (%) [4]: 6% and 3%
- Population Mitochondria Different-Phenotype (%) [4]: 16% and 18%
- Population Mitotic Cells (%) [4]: 47% and 45%
- Population Normal (%) [4]: 93% and 90%
- Population Pyknosed Nuclei (%) [4]: 11% and 7%
- Population Tubulin-Different-Phenotype (%) [4]: 74% and 81%
- Total Cell Count [4]: 514 and 516
- Population Apoptotic (%) [5]: 68% and 45%
- Population Fragmented Nuclei (%) [5]: 9% and 8%
- Population Healthy Nuclei (%) [5]: 84% and 89%
- Population Hoechst High Intensity Objects (%) [5]: 9% and 10%
- Population Membrane Permeable-Phenotype (%) [5]: 3% and 1%
- Population Mitochondria Different-Phenotype (%) [5]: 1% and 2%
- Population Mitotic Cells (%) [5]: 31% and 54%
- Population Normal (%) [5]: 90% and 89%
- Population Pyknosed Nuclei (%) [5]: 5% and 2%
- Population Tubulin-Different-Phenotype (%) [5]: 22% and 20%
- Total Cell Count [5]: 714 and 606
- Population Apoptotic (%) [6]: 47% and 53%
- Population Fragmented Nuclei (%) [6]: 8% and 10%
- Population Healthy Nuclei (%) [6]: 84% and 85%
- Population Hoechst High Intensity Objects (%) [6]: 10% and 11%
- Population Membrane Permeable-Phenotype (%) [6]: 3% and 4%
- Population Mitochondria Different-Phenotype (%) [6]: 5%
- Population Mitotic Cells (%) [6]: 52% and 46%
- Population Normal (%) [6]: 89% and 88%
- Population Pyknosed Nuclei (%) [6]: 6% and 4%
- Population Tubulin-Different-Phenotype (%) [6]: 67% and 70%
- Total Cell Count [6]: 617 and 637

SMILES: COc1cc(N(C)c2ccnc3ccc(C(F)(F)F)cc23)cc(OC)c1OC
- Population Apoptotic (%) [1]: 58% and 48%
- Population Fragmented Nuclei (%) [1]: 5% and 4%
- Population Healthy Nuclei (%) [1]: 81% and 79%
- Population Hoechst High Intensity Objects (%) [1]: 7% and 6%
- Population Membrane Permeable-Phenotype (%) [1]: 2% and 5%
- Population Mitochondria Different-Phenotype (%) [1]: 13% and 17%
- Population Mitotic Cells (%) [1]: 41% and 51%
- Population Normal (%) [1]: 92% and 93%
- Population Pyknosed Nuclei (%) [1]: 12% and 16%
- Population Tubulin-Different-Phenotype (%) [1]: 50% and 48%
- Total Cell Count [1]: 523 and 568
- Population Apoptotic (%) [2]: 42% and 52%
- Population Fragmented Nuclei (%) [2]: 3% and 2%
- Population Healthy Nuclei (%) [2]: 82% and 80%
- Population Hoechst High Intensity Objects (%) [2]: 5%
- Population Membrane Permeable-Phenotype (%) [2]: 5% and 3%
- Population Mitochondria Different-Phenotype (%) [2]: 34% and 29%
- Population Mitotic Cells (%) [2]: 57% and 47%
- Population Normal (%) [2]: 94%
- Population Pyknosed Nuclei (%) [2]: 14% and 17%
- Population Tubulin-Different-Phenotype (%) [2]: 79% and 82%
- Total Cell Count [2]: 570 and 542
- Population Apoptotic (%) [3]: 54% and 36%
- Population Fragmented Nuclei (%) [3]: 5% and 6%
- Population Healthy Nuclei (%) [3]: 83% and 85%
- Population Hoechst High Intensity Objects (%) [3]: 7% and 6%
- Population Membrane Permeable-Phenotype (%) [3]: 3% and 5%
- Population Mitochondria Different-Phenotype (%) [3]: 6% and 4%
- Population Mitotic Cells (%) [3]: 45% and 63%
- Population Normal (%) [3]: 92% and 93%
- Population Pyknosed Nuclei (%) [3]: 10% and 8%
- Population Tubulin-Different-Phenotype (%) [3]: 33% and 26%
- Total Cell Count [3]: 845 and 846
- Population Apoptotic (%) [4]: 46% and 53%
- Population Fragmented Nuclei (%) [4]: 3% and 4%
- Population Healthy Nuclei (%) [4]: 84% and 83%
- Population Hoechst High Intensity Objects (%) [4]: 5%
- Population Membrane Permeable-Phenotype (%) [4]: 3% and 1%
- Population Mitochondria Different-Phenotype (%) [4]: 31% and 20%
- Population Mitotic Cells (%) [4]: 53% and 46%
- Population Normal (%) [4]: 94%
- Population Pyknosed Nuclei (%) [4]: 11% and 12%
- Population Tubulin-Different-Phenotype (%) [4]: 69% and 64%
- Total Cell Count [4]: 762 and 740
- Population Apoptotic (%) [5]: 16% and 24%
- Population Fragmented Nuclei (%) [5]: 12% and 11%
- Population Healthy Nuclei (%) [5]: 83% and 84%
- Population Hoechst High Intensity Objects (%) [5]: 7%
- Population Membrane Permeable-Phenotype (%) [5]: 5% and 4%
- Population Mitochondria Different-Phenotype (%) [5]: 0%
- Population Mitotic Cells (%) [5]: 83% and 75%
- Population Normal (%) [5]: 92%
- Population Pyknosed Nuclei (%) [5]: 3%
- Population Tubulin-Different-Phenotype (%) [5]: 12% and 11%
- Total Cell Count [5]: 2086 and 2004
- Population Apoptotic (%) [6]: 26% and 38%
- Population Fragmented Nuclei (%) [6]: 9% and 7%
- Population Healthy Nuclei (%) [6]: 85% and 86%
- Population Hoechst High Intensity Objects (%) [6]: 7% and 8%
- Population Membrane Permeable-Phenotype (%) [6]: 3% and 1%
- Population Mitochondria Different-Phenotype (%) [6]: 9%
- Population Mitotic Cells (%) [6]: 73% and 61%
- Population Normal (%) [6]: 92% and 91%
- Population Pyknosed Nuclei (%) [6]: 5%
- Population Tubulin-Different-Phenotype (%) [6]: 48% and 46%
- Total Cell Count [6]: 1391 and 1324

SMILES: CNc1ncc2cc(-c3ccc(-c4cccc(C)n4)cc3Cl)c(=O)n(C[C@H]3OC[C@H](N)CO3)c2n1
- Population Apoptotic (%) [1]: 57% and 63%
- Population Fragmented Nuclei (%) [1]: 2%
- Population Healthy Nuclei (%) [1]: 85% and 82%
- Population Hoechst High Intensity Objects (%) [1]: 5% and 6%
- Population Membrane Permeable-Phenotype (%) [1]: 7% and 3%
- Population Mitochondria Different-Phenotype (%) [1]: 8% and 9%
- Population Mitotic Cells (%) [1]: 42% and 36%
- Population Normal (%) [1]: 94% and 93%
- Population Pyknosed Nuclei (%) [1]: 11% and 15%
- Population Tubulin-Different-Phenotype (%) [1]: 28% and 30%
- Total Cell Count [1]: 581 and 605
- Population Apoptotic (%) [2]: 36% and 26%
- Population Fragmented Nuclei (%) [2]: 6% and 8%
- Population Healthy Nuclei (%) [2]: 79% and 76%
- Population Hoechst High Intensity Objects (%) [2]: 30%
- Population Membrane Permeable-Phenotype (%) [2]: 25% and 20%
- Population Mitochondria Different-Phenotype (%) [2]: 7% and 6%
- Population Mitotic Cells (%) [2]: 63% and 73%
- Population Normal (%) [2]: 69%
- Population Pyknosed Nuclei (%) [2]: 13% and 15%
- Population Tubulin-Different-Phenotype (%) [2]: 57% and 65%
- Total Cell Count [2]: 885 and 788
- Population Apoptotic (%) [3]: 51% and 54%
- Population Fragmented Nuclei (%) [3]: 3%
- Population Healthy Nuclei (%) [3]: 88% and 85%
- Population Hoechst High Intensity Objects (%) [3]: 3% and 5%
- Population Membrane Permeable-Phenotype (%) [3]: 2% and 3%
- Population Mitochondria Different-Phenotype (%) [3]: 2% and 5%
- Population Mitotic Cells (%) [3]: 48% and 45%
- Population Normal (%) [3]: 96% and 94%
- Population Pyknosed Nuclei (%) [3]: 8% and 11%
- Population Tubulin-Different-Phenotype (%) [3]: 11% and 16%
- Total Cell Count [3]: 923 and 803
- Population Apoptotic (%) [4]: 20%
- Population Fragmented Nuclei (%) [4]: 6% and 8%
- Population Healthy Nuclei (%) [4]: 68% and 69%
- Population Hoechst High Intensity Objects (%) [4]: 31% and 34%
- Population Membrane Permeable-Phenotype (%) [4]: 18% and 11%
- Population Mitochondria Different-Phenotype (%) [4]: 4% and 3%
- Population Mitotic Cells (%) [4]: 79%
- Population Normal (%) [4]: 68% and 65%
- Population Pyknosed Nuclei (%) [4]: 25% and 22%
- Population Tubulin-Different-Phenotype (%) [4]: 52% and 46%
- Total Cell Count [4]: 1101 and 1092
- Population Apoptotic (%) [5]: 20% and 34%
- Population Fragmented Nuclei (%) [5]: 9% and 6%
- Population Healthy Nuclei (%) [5]: 85% and 88%
- Population Hoechst High Intensity Objects (%) [5]: 6% and 5%
- Population Membrane Permeable-Phenotype (%) [5]: 3% and 2%
- Population Mitochondria Different-Phenotype (%) [5]: 0% and 2%
- Population Mitotic Cells (%) [5]: 80% and 65%
- Population Normal (%) [5]: 93% and 94%
- Population Pyknosed Nuclei (%) [5]: 4%
- Population Tubulin-Different-Phenotype (%) [5]: 7% and 9%
- Total Cell Count [5]: 1888 and 1385
- Population Apoptotic (%) [6]: 13% and 10%
- Population Fragmented Nuclei (%) [6]: 4% and 6%
- Population Healthy Nuclei (%) [6]: 68% and 70%
- Population Hoechst High Intensity Objects (%) [6]: 28% and 30%
- Population Membrane Permeable-Phenotype (%) [6]: 11% and 4%
- Population Mitochondria Different-Phenotype (%) [6]: 2% and 1%
- Population Mitotic Cells (%) [6]: 86% and 89%
- Population Normal (%) [6]: 71% and 69%
- Population Pyknosed Nuclei (%) [6]: 26% and 22%
- Population Tubulin-Different-Phenotype (%) [6]: 26% and 21%
- Total Cell Count [6]: 1638 and 1597
